# Hits are enriched below; roughly 2.4% of the tested compounds scored in any of these assays.
# PP5 inh: PP5 (human) phosphatase inhibition; P53041; purified PP5c, OMFP substrate fluorescence; inhibition, % at 6.7 µM; 0.18% of 320,000 active;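 active = inhibition above the campaign's mean inhibition across all tested compounds plus 3 SD, cut at about 9.5% in these data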;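 also: 0% = DMSO only and 100% = 100 µM cantharidin control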
# Target sequence (P53041 whole entry, looked up): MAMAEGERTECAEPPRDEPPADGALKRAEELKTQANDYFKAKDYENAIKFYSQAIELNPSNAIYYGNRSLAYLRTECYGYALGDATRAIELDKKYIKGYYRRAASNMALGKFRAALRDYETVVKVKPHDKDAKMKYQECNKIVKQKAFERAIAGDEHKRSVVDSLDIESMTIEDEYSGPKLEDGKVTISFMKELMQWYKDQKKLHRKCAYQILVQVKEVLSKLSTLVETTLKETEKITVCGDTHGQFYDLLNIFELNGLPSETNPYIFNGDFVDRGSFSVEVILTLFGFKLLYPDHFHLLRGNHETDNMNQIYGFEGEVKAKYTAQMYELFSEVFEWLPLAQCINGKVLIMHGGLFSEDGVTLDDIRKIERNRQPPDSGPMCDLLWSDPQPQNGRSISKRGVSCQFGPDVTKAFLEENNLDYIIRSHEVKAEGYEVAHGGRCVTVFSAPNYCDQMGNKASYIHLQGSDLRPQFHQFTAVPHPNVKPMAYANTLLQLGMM
# Fh CTSL1 inh: blocks F. hepatica cathepsin L1 in PFM18AAP counter-screen; recombinant F. hepatica cathepsin L1, Z-Leu-Arg-MCA fluorescence; inhibition, % at 5.96 µM; 0.49% of 300,000 active; AID 1906;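 active = inhibition above the mean of all tested compounds plus 3 SD, set per screening campaign, cut at about 17% in these data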;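 also: 0% = plate median of test compound wells and 100% = 1 µM Z-Phe-Ala-diazomethylketone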
# H9c2 protect: myocardial damage modulation in H9c2 cells; protection from H2O2 cell death, % at 20 µM; AID 588492; 0.63% of 360,000 active; H9c2 cardiomyocytes, H2O2 injury protection, ATPLite, 2 h;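 active = compounds giving at least 50% protection of heart cells from peroxide-induced death in the single-dose screen, raw or plate-pattern-corrected value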;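 also: 0% = DMSO wells with peroxide and 100% = DMSO wells without peroxide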
# T cruzi inh: blocks replication of Trypanosoma cruzi | T. cruzi beta-gal in NIH3T3, luminescence, 90 h | inhibition, % (test concentration not listed) | 1.4% of 300,000 active | AID 1885;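 active = mean inhibition across valid replicates above about 55%, limit read from the data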;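 also: signal also drops with host cell toxicity which is not excluded here; 0% = plate median of DMSO wells and 100% = zero luminescence signal; higher percent means less beta-gal luminescence so fewer parasites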
#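 Assay system: NIH/3T3 host cells with β-galactosidase reporter T. cruzi; input: 5,000 host fibroblasts per well; compound: single 50 nL compound addition per well in DMSO; timing: ≥90 h infection period, 3 h prior cell attachment; measured by: GalScreen β-gal luminescence, detergent lysis, 60 min; evaluation: percent inhibition of parasite-derived β-gal signal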
# p-CIP stab down: p/CIP protein destabilization. F442A p/CIP-EGFP cells, EGFP fluorescence, 16 h. decrease of EGFP signal, % at 10 µM. 0.01% of 290,000 active. AID 1984;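 active = EGFP signal decrease of at least 30% at 10 µM or well 3 SD below plate mean, unless failing retest; inactive = the rest, including hits failing retest or dose response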
# JMJD2C inh: blocks human GASC-1 demethylase activity; Q9H3R0; GST-JMJD2C(1-420) H3K9me3 demethylation, DELFIA europium; inhibition, % at 2.35 µM; 0.069% of 330,000 active; AID 2099;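 active = more than half of a compound's replicate wells show inhibition beyond 50%, single wells judged on their own value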;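 also: signal counts dimethyl H3K9 product captured on neutravidin plate; 0% = median of DMSO wells and 100% = 0.3 times that DMSO median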
# Numbers without * were called inactive; . = not tested or not shown; ! = a repeat was not active.
SMILES,PP5 inh,Fh CTSL1 inh,H9c2 protect,T cruzi inh,p-CIP stab down,JMJD2C inh
COc1ccc(-c2cnc3c(NC(C)=O)cc(-c4ccccc4OC)cn23)cc1OC,.,.,19,.,.,.
Cc1cc(C(=O)CCl)c(C)n1Cc1ccco1,-1,10,-18,80*,-15,16
CCCn1c(=O)c2[nH]c(-c3ccc(S(=O)(=O)O)cc3)nc2n(CCC)c1=O,0,8,-2,.,.,.
NC(=O)/C(=C/c1ccco1)NC(=O)/C=C/c1ccccc1,3,5,5,6,-12,6
O=C(O)c1cc(O)c2c(c1)[C@H]([C@H]1c3cc(C(=O)O)cc(O)c3C(=O)c3c(O[C@@H]4O[C@H](CO)[C@@H](O)[C@H](O)[C@H]4O)cccc31)c1cccc(OC3O[C@H](CO)[C@@H](O)[C@H](O)[C@H]3O)c1C2=O (some centres not stated),9,9,15,2,.,-28
COCCCN(C(=O)C(C)Oc1ccc(Br)cc1)c1c(N)n(Cc2ccccc2)c(=O)[nH]c1=O (configuration not stated),0,2,-3,-3,.,-6
COc1cccc(C(=O)Nc2ccc(-c3nc4ccccc4o3)c(O)c2)c1,4,2,2,19,-14,-3
Cn1c(=O)n(C)c2cc(NC(=O)CSc3nc4ccccc4c(=O)[nH]3)ccc21,2,-5,29,-9,-9,-5
Nc1ncnc2c1ncn2[C@@H]1O[C@H](CO)C[C@@H]1O,5,1,.,61*,-8,-7
COc1cccc2[nH]c3c(N4CC(C)CC(C)C4)ncnc3c12 (configuration not stated),.,.,.,57*,-13,2
Fc1ccc(COc2ccccc2CNCc2ccncc2)cc1,1,-3,-7,56*,-6,2
Cn1c(-c2sc(=S)n(-c3ccccc3)c2N)nc2ccccc21,1,3,-6,-5,0,-6
O=C(Nc1cccc(Cl)c1)c1nc[nH]c1C(=O)Nc1ccccc1F,.,.,-5,.,.,.
CCCN(CCC)C(=O)c1cc([N+](=O)[O-])cc2c1-c1ccc([N+](=O)[O-])cc1C2=C(C#N)C#N,-2,-1,.,80*,-32,-3
COc1ccc(C(=O)N(C)Cc2ccc(C)o2)cc1OC1CCN(C(C)C)CC1,3,-2,3,-2,-1,1
CCN(CCCC(=O)c1ccc(F)cc1)CCc1ccccc1,0,-1,5,58*,-7,1
O=C(N/N=C/c1ccccc1O)C1CC(=O)N(c2ccc(Cl)cc2)C1 (configuration not stated),2,3,55*,7,-12,-8
Cc1ccc(NC(=O)c2cccc(S(=O)(=O)N3CCc4ccccc4C3)c2)nc1,1,-3,-7,16,.,3
CCc1cc2c(=O)[nH]c(-c3ccccn3)nc2s1,-3,7,7,60*,1,-7
Cc1cc(CN(C)C(=O)C2CCC(=O)N(CCc3cccc(F)c3)C2)on1 (configuration not stated),0,1,-3,3,-69,-4
CCCCC(=O)NC(c1ccc(C(C)C)cc1)c1ccc2cccnc2c1O (configuration not stated),-2,4,51*,44,-20,13
Cc1ccc2nc(N(CCCN(C)C)C(=O)c3ccc4c(c3)CCCC4)sc2c1,2,3,-9,44,-4,-14
CC(=O)c1ccc(-n2cc(-c3ccc(C(C)(C)C)cc3)[n+]3c2SCCC3)cc1,3,-2,-23,68*,-11,-7
Cc1ccc2nc3c(cc(S(=O)(=O)c4ccccc4)c(=N)n3Cc3ccco3)c(=O)n2c1,1,3,21,63*,7,1
COc1cccc(CC2(CO)CCCN(Cc3sc(N4CCCC4)nc3Cl)C2)c1 (configuration not stated),-2,2,-4,55*,-4,-20
SMILES,PP5 inh,Fh CTSL1 inh,H9c2 protect,T cruzi inh,p-CIP stab down,JMJD2C inh
O=C1NC(=O)c2c(Br)c(Br)c(Br)c(Br)c21,.,.,59*,.,.,.
COc1ccc(N(C)S(=O)(=O)c2cccc(C(=O)NCC3CCCCC3)c2)cc1,.,.,-6,69*,-27,-26
O=[N+]([O-])c1ccc(/C=C/C2=NN(c3ccccc3)C(c3ccco3)C2)o1 (configuration not stated),.,.,-15,61*,-308,-35
O=C(c1cccc(S(=O)(=O)N2CCN(c3ccccc3)CC2)c1)N1CCN(c2ccccc2O)CC1,0,3,-2,11,.,14
O=[N+]([O-])c1ccc(Nc2nc(NC3CCCCC3)nc(N3CCCC3)n2)cc1,4,-2,-7,65*,-1,7
C/C(N)=C(/C#N)C(=O)CSc1nc(-c2ccccc2)c(-c2ccccc2)o1,2,4,-5,59*,-14,4
C=CCN(CC=C)Cc1c(O)ccc2c(=O)c(-c3ccccc3)coc12,1,-2,5,16,-9,3
O=C(NCCC(=O)N1CCN(c2ccc(F)cc2)CC1)c1ccco1,.,.,5,.,.,.
Cc1nn(-c2ccccc2)c(Cl)c1C(=O)Nc1nnc(C2CCCCC2)s1,4,-1,-3,6,-15,-24
Cc1ccc(S(=O)(=O)N2CCN(C(=O)CCC(=O)Nc3ccc(Br)c(C)c3)CC2)cc1,.,.,0,.,.,.
COc1ccc(-c2csc(NC(=O)CCn3cnc4ccccc4c3=O)n2)cc1OC,-1,1,58*,-16,-25,0
COc1ccc(-n2nc([N+](=O)[O-])c(=NCCC3=CCCCC3)n2O)cc1,0,0,-12,91*,-6,-5
O=C(NC1CC(=O)N(c2ccc(Cl)cc2)C1)N1CCN(C(=O)c2ccco2)CC1 (configuration not stated),0,-6,0,1,.,-3
Cc1cc(OC(=O)c2ccccc2C)c([N+](=O)[O-])c(=O)[nH]1,1,3,0,-10,4,-2
CCc1ccc(NC(=O)CSc2nc(=O)n3cc(C)ccc3n2)cc1,8,9,-4,-12,.,3
COc1ccc(-n2nnnc2C(c2ccccc2OC(F)(F)F)N2CCN(C/C=C/c3ccccc3)CC2)cc1 (configuration not stated),.,.,-7,.,.,.
CCOc1ccccc1CN1CCN(Cc2[nH]c3ccccc3c2C)CC1CCO (configuration not stated),-1,6,5,66*,-16,-2
Cc1[nH]c2ccccc2c1SCC(=O)NC1CCCCC1,0,23*,-6,-15,-12,11
COc1ccc(S(=O)(=O)N(C)C[C@H]2Oc3ccc(NC(=O)Nc4ccc5c(c4)OCO5)cc3C(=O)N([C@H](C)CO)C[C@@H]2C)cc1,.,.,11,.,.,-2
COc1ccc(C2CC(c3cccc(F)c3)=NN2c2ccc(S(N)(=O)=O)cc2)cc1 (configuration not stated),.,.,18,.,.,.
COc1cc2c(cc1OC)C(COc1ccc3c(C)cc(=O)oc3c1)N(C(=O)c1ccco1)CC2 (configuration not stated),1,-30,58*,5,3,-12

# Source: PubChem (several laboratories)
